The source of these data is ChEMBL document CHEMBL4396897, “Potent 5-Cyano-6-phenyl-pyrimidin-Based Derivatives Targeting DCN1-UBE2M Interaction” (J Med Chem, 2019).

One data set concerns the target DCN1-like protein 1 (Homo sapiens, UniProt Q96GG9). As to the kind of experiment: Binding affinity to N-terminal His6-tagged recombinant human DCN1 expressed in Escherichia coli BL21-AI assessed as reduction in DCN1-FAM-labelled N-terminal acetylated UBE2M (1 to 12 residues) protein-protein interaction after 30 mins by fluorescence polarization competitive binding assay.

The target in another data set is T1, DCN1-like protein 4 (Homo sapiens, UniProt Q92564).
T1 sequence (Q92564 whole entry): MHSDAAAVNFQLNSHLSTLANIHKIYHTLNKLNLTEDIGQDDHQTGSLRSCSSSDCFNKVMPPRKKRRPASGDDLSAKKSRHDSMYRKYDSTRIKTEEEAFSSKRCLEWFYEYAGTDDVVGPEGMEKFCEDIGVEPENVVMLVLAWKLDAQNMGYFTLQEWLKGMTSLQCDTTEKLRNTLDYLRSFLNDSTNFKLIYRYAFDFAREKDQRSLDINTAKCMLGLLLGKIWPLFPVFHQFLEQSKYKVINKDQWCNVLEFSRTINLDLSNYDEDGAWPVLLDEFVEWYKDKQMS
The experiment in a line: Binding affinity to N-terminal GST tagged recombinant DCN4 (unknown origin) (102 to 292 residues) expressed in Escherichia coli BL21(DE3) assessed as reduction in DCN1/FAM-labelled N-terminal acetylated UBE2M (1 to 21 residues) protein-protein interaction after 30 mins by HTRF assay. An outline of the steps: (§1)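 HTRF competition: 5nM GST-tagged DCN (1-5) and 5nM AcUBE2M1-21-biotin peptide, with streptavidin-XL665 and anti-GST cryptate, in 100mM phosphate buffer pH 6.5 with 0.02% Tween-20. Cocktail pre-incubated 30min at room temperature, compound added, then 30min more. Excitation 320nm, emission 615/665nm. Ki from three independent repeats, mean ± SD.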

In another data set the target is T2, DCN1-like protein 5 (Homo sapiens, UniProt Q9BTE7).
T2 sequence (Q9BTE7 whole entry): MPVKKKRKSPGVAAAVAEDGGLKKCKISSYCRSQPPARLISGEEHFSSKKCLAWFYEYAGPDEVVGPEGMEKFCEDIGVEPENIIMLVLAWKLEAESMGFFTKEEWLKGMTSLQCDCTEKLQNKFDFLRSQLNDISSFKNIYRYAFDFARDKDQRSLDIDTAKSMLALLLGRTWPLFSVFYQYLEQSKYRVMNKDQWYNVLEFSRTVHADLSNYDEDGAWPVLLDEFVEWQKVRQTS
The experiment in a line: Binding affinity to N-terminal GST tagged recombinant DCN5 (unknown origin) (47 to 237 residues) expressed in Escherichia coli BL21(DE3) assessed as reduction in DCN1/FAM-labelled N-terminal acetylated UBE2M (1 to 21 residues) protein-protein interaction after 30 mins by HTRF assay. A digest of the protocol: as §1
A general note: Time-resolved FRET reads energy transfer from a long-lived donor to a nearby acceptor.

For data set [1], the system named is PC-9. As to the kind of experiment: Effect on Cullin3 neddylation in human PC9 cells transfected with DCN1 siRNA3 by densitometric method. It counts as functional, cell-based. An outline of the steps: (§2)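 H1975 or PC9 cells seeded in 6-well plates for 16-24h, transfected with DCN1 siRNA#3 by lipofection, with or without compound, and collected three days later. Western blot for Cullin3, DCN1, NRF2, HO-1 and NQO1, with densitometry normalized to GAPDH. Three individual experiments, means ± SD.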

For data set [2], the system named is PC-9. As to the kind of experiment: Effect on HO-1 accumulation in human PC9 cells transfected with DCN1 siRNA3 by densitometric method. It counts as functional, cell-based. A digest of the protocol:
as §2

For data set [3], the system named is PC-9. As to the kind of experiment: Antiproliferative activity against human PC9 by MTT assay. The format is functional, cell-based. An outline of the steps: (§3)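 MTT viability assay: cells seeded at 2~5×10^3 per well, exposed to serial dilutions of compound for 72h, then MTT (5 mg/mL in PBS) added for 4h at 37°C. Formazan dissolved in DMSO and read at 490nm. IC50 reported as mean ± SD of three independent experiments.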
(Formazan colour is commonly taken as a measure of viable cells.)

A further data set relates to SMMC-7721. The experiment in a line: Antiproliferative activity against human SMMC7721 after 72 hrs by MTT assay. It counts as functional, cell-based. As to conditions: SMMC-7721, 72 h. An outline of the steps:
as §3

The test system of a further data set is PC-3. The experiment in a line: Antiproliferative activity against human PC3 after 72 hrs by MTT assay. The format is functional, cell-based. As to conditions: PC-3, 72 h. A digest of the protocol: as §3
The subject of another data set is MCF7. As to the kind of experiment: Antiproliferative activity against human MCF7 after 72 hrs by MTT assay. The format is functional, cell-based. As to conditions: MCF7, 72 h. A digest of the protocol:
as §3

For another data set, the system named is KYSE-140. The experiment in a line: Antiproliferative activity against human KYSE-140 after 72 hrs by MTT assay. The format is functional, cell-based. A digest of the protocol:
as §3

The next data set has as its system L02. As to the kind of experiment: Antiproliferative activity against human L02 after 72 hrs by MTT assay. As to conditions: l02, 72 h. It counts as cell-based. A digest of the protocol: as §3
The test system of data set [4] is PC-9. As to the kind of experiment: Induction of apoptosis in human PC9 cells assessed as late apoptotic cells at 2.5 uM after 48 hrs by Annexin V-FITC/propidium iodide staining based flow cytometry (reference value: 1.57%). The format is functional.
Data set [5] deals with PC-9. The experiment in a line: Induction of apoptosis in human PC9 cells assessed as necrotic cells at 2.5 uM after 48 hrs by Annexin V-FITC/propidium iodide staining based flow cytometry (reference value: 1.34%). The format is functional. An outline of the steps:
(§4)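 PC9 cells seeded in 6-well plates (1~2×10^6 cells/mL), incubated overnight, then exposed to 0, 2.5, 5 or 10µM compound for 48h. Harvested cells stained with Annexin-V-FITC/PI for 30 min and analysed by flow cytometry. Three individual experiments; means ± SD.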
In general terms: Flow cytometry measures light scatter and fluorescence of single cells or particles in a stream.

Data set [6] deals with NCI-H1975. As to the kind of experiment: Induction of apoptosis in human NCI-NCI-H1975 cells assessed as viable cells at 2.5 uM after 48 hrs by Annexin V-FITC/propidium iodide staining based flow cytometry (reference value: 96.1%). It counts as functional. As to conditions: NCI-H1975, 48 h, read-out: Activity.
The test system of data set [7] is NCI-H1975. The experiment in a line: Induction of apoptosis in human NCI-NCI-H1975 cells assessed as necrotic cells at 2.5 uM after 48 hrs by Annexin V-FITC/propidium iodide staining based flow cytometry (reference value: 0.94%). It counts as functional.
For data set [8], the system named is PC-9. As to the kind of experiment: Induction of apoptosis in human PC9 cells after 48 hrs by Annexin V-FITC/propidium iodide staining based flow cytometry. The format is functional, cell-based. A digest of the protocol:
as §4

Activity calls are given as the source filed them. The calls are words filed in the database; no cut-off is given here.

Chain of DCN1-like protein 1 (Q96GG9 whole entry, the tested form may be a part): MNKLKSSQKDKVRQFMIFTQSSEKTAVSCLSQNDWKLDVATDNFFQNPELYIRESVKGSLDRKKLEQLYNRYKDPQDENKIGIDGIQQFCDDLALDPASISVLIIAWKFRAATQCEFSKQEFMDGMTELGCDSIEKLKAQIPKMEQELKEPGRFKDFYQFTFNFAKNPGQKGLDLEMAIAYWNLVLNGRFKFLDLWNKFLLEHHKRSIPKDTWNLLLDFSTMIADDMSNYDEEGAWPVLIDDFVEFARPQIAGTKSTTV

As for `C#CCSc1nc(Sc2nccs2)c(C#N)c(-c2ccc(C)cc2)n1`, the IC50 is 26.9 nM at DCN1-like protein 1; 1110 nM in the data set on PC-9 [3]; 2450 nM with SMMC-7721; 1620 nM with PC-3; 2200 nM in the data set with MCF7. Also, the Ki at DCN1-like protein 1 stood at 20.8 nM; on DCN1-like protein 4 it was 807 nM; on DCN1-like protein 5, 2140 nM. In addition, the outcome with PC-9 [1] and in the data set with PC-9 [2] was inactive. The Activity entry in the data set with PC-9 [3] (TDE = time-dependent effect) was “Tde”; in the data set with L02 it was “Non-Toxic”; with PC-9 [4], 10.2%; in the data set on PC-9 [5], 19.9%; with NCI-H1975 [7], 1.35%; in the data set with PC-9 [8], “Dose-dependent effect”. In addition, the result with KYSE-140 was Active. Further, the viability at 2.5 µM with NCI-H1975 [6] came out at 80%.

By IC50 is commonly meant the concentration needed to halve the response being measured. A word on the Ki: it is a dissociation constant, usually derived from enzyme kinetics or from competition with a known ligand.
